Measurements taken from ChEMBL document CHEMBL1150674, “Trypanocidal diarylheptanoids from Aframomum letestuianum” (J Nat Prod, 2003).
Converted amounts (≈) assume the structure as drawn.

What was measured:
Format in all cases: functional, organism-based
[1] = tested on: Trypanosoma brucei brucei; assay: Antitrypanosomal activity against Trypanosoma brucei brucei Lab110 EATRO after 48 hrs
Summary of the method: (§1)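 Bloodstream-form trypanosomes were cultured in modified IMDM with 20% horse serum at 37 °C, in 24-well plates inoculated with 10^5 trypanosomes per well. Half the well volume was changed daily. Compounds were dissolved in DMSO, with a final DMSO concentration of at most 0.3%, and tested in duplicate at final concentrations of 0.1–100 µg/mL. Parasites were Coulter-counted at 48 h, and IC50 values were taken from semi-log plots. Each assay was run at least twice.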

[2] = tested on: Trypanosoma brucei rhodesiense; assay: Antitrypanosomal activity against Trypanosoma brucei rhodesiense KETRI 243 isolate after 48 hrs; summary of the method: as §1
[3] = tested on: Trypanosoma brucei rhodesiense; assay: Antitrypanosomal activity against Trypanosoma brucei rhodesiense KETRI 243 As 10-3 isolate after 48 hrs; summary of the method: as §1

Structure (SMILES)	IC50 [1] [µg/mL]	IC50 [2] [µg/mL]	IC50 [3] [µg/mL]
O=C(/C=C(O)/C=C/c1ccc(O)cc1)CCc1ccc(O)cc1	2.6 (≈ 8.38 µM)	2.8 (≈ 9.02 µM)	1.3 (≈ 4.19 µM)
N=C(N)c1ccc(OCCCCCOc2ccc(C(=N)N)cc2)cc1 [PENTAMIDINE]	0.0006 (≈ 0.00176 µM)	0.0005 (≈ 0.00147 µM)	0.004 (≈ 0.0117 µM)
Nc1nc(N)nc(Nc2ccc([As]3SCC(CO)S3)cc2)n1 (stereo unspecified) [MELARSOPROL]	0.002	0.0005	0.005
O=C(CCc1ccc(O)cc1)CC(=O)CCc1ccc(O)cc1 [LETESTUIANIN C]	1.4 (≈ 4.48 µM)	2.3 (≈ 7.36 µM)	2.6 (≈ 8.32 µM)

More lines, now with the values ahead:

IC50 [1] [µg/mL]	IC50 [2] [µg/mL]	IC50 [3] [µg/mL]	Structure (SMILES)
> 100	–	–	COc1cc(CCC(=O)/C=C(O)/C=C/c2ccc(O)cc2)ccc1O [LETESTUIANIN A]
67 (≈ 181 µM)	> 100	> 100	COc1cc(/C=C/C(O)=C/C(=O)CCc2ccc(O)c(OC)c2)ccc1O [LETESTUIANIN B]
